Tb MetRS inh: T. brucei MetRS inhibitors, primary screen, biochemical, luminescence; methionyl-tRNA synthetase (Trypanosoma brucei brucei); purified T. brucei MetRS, ATP depletion, Kinase-Glo luminescence; inhibition, % at 11.9 µM; hit rate 0.4% among 360,000; AID 624268, 2012;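 active = inhibition above a per-plate cutoff of the control wells' mean inhibition plus 3 SD, cut at about 5.5% in these data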;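 note: 0% = DMSO wells median and 100% = median of wells with control inhibitor compound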
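Dosing: 11.9 µM single point; system: parasite MetRS enzyme; technique: luminescence of leftover ATP; times: 15 min enzyme-compound preincubation, 2 h reaction, 10 min detection, 25 °C; replicates: each compound tested once; read-out basis: percent inhibition relative to median high and low control wells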
Neddyl block: inhibitors of cullin neddylation, primary screen, biochemical, TR-FRET, uHTS, NAE and Ubc12. inhibition, % at 25 µM. NEDD8-conjugating enzyme Ubc12 (Homo sapiens) + NEDD8-activating enzyme E1 regulatory …. hit rate 0.58% among 360,000; in the data active = inhibition above about 36%
PREPL inh: PREPL enzyme inhibitors, primary screen, biochemical, fluorescence polarization. Prolyl endopeptidase-like (Homo sapiens), Q4J6C6. recombinant PREPL, fluorescence polarization activity-based probe. inhibition, % at 5.96 µM. hit rate 0.68% among 320,000. AID 2751, 2010; in the data active = inhibition above about 43%;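 note: 0% = enzyme with DMSO and 100% = wells lacking enzyme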
HNF4A DNA FP: change in binding of human HNF4A to DNA, primary screen, biochemical, fluorescence polarization, FITC-DNA. Hepatocyte nuclear factor 4-alpha (Homo sapiens), P41235. 1 h. activity change, % at 10 µM. hit rate 0.3% among 360,000; in the data active = activity change above about 30%, passing the limit was not always enough
CSN inh: inhibitors of CSN-mediated cullin deneddylation, primary screen, biochemical, fluorescence polarization, uHTS; COP9 signalosome complex subunit 5 (Homo sapiens), Q92905; Purified CSN, SCF-Nedd8-OG deneddylation; hit rate 0.38% among 360,000; inhibition, % at 12.5 µM;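 active = pattern-corrected inhibition above about 35%, with an unprinted fluorescence ratio check between 0.5 and 1.5, limit read from the data, passing the limit was not always enough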;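 note: 0% = enzyme with substrate and 100% = substrate without enzyme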
Target sequence (Q92905 whole entry, looked up, one chain of several): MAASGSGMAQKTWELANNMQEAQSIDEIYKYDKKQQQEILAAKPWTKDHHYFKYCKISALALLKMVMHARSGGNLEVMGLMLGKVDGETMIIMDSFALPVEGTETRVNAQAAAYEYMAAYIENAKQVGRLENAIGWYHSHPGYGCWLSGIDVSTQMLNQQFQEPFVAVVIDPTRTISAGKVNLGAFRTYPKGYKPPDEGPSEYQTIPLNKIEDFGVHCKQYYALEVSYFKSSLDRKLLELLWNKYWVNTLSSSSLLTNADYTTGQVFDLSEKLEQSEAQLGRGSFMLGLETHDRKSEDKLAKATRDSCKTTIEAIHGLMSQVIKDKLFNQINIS
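Test system: purified human Csn5 enzyme expressed in HEK293T cells. Amount: 0.24 nM enzyme. Reagent: SCFSkp2-Nedd8OG substrate at 10 nM final. Schedule: 90 min incubation of compound, enzyme and substrate at room temperature. Detection: fluorescence polarization. Read-out: % inhibition of substrate cleavage by Csn5.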
Rpn11 block: Rpn11 (PSMD14) deubiquitinase inhibitors, primary screen, biochemical, fluorescence polarization, uHTS. 26S proteasome non-ATPase regulatory subunit 14 (Homo sapiens), O00487. human 26S proteasome, Ub4-pepOG fluorescence polarization; 20S core pre-blocked with epoxomicin. hit rate 0.59% among 360,000. inhibition, % at 20 µM. AID 588493, 2011;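 active = inhibition at 20 µM, scaled to each plate's controls, above about 33%, limit read from the data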
Target sequence (O00487 whole entry, looked up): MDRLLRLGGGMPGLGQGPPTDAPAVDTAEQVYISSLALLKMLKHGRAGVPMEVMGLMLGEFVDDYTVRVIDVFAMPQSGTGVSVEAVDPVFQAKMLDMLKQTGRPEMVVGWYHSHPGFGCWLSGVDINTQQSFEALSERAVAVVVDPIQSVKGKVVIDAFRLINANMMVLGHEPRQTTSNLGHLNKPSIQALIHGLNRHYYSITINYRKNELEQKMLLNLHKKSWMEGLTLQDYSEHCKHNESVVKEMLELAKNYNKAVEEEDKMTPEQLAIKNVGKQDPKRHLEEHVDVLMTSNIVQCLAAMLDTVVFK
TbMetRS confirm: T. brucei MetRS inhibitors, confirmation, biochemical, luminescence | shares compounds with Tb MetRS inh | T. brucei MetRS enzyme, luminescence (ATP depletion) | inhibition, % at 11.9 µM | hit rate 93% among 1,400; in the data active = inhibition above about 7%
Jurkat tox: Jurkat T cell cytotoxicity, cytotoxicity control for T. brucei MetRS inhibitor project, luminescence, high throughput; shares compounds with Tb MetRS inh; Jurkat cells viability, ATP luminescence; inhibition, % at 8.3 µM; hit rate 12% among 1,400; in the data active = inhibition above about 15%;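 note: 0% = vehicle and 100% = reference inhibitor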
TbMetRS FP orth: T. brucei MetRS inhibitors, orthogonal assay for T. brucei MetRS inhibitor project, biochemical, fluorescence polarization. shares compounds with Tb MetRS inh. purified T. brucei MetRS. inhibition, % at 11.9 µM. hit rate 44% among 1,400; in the data active = inhibition above about 17%;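 note: 0% = vehicle wells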
Active calls of the source: *; . = not tested or not shown. Rows were chosen to be rich in hits. Some 2.4% of all compounds tested hit in one or more screens of this group.

SMILES	Tb MetRS inh	Neddyl block	PREPL inh	HNF4A DNA FP	CSN inh	Rpn11 block	TbMetRS confirm	Jurkat tox	TbMetRS FP orth
COc1ccccc1CCNC(=O)C(=O)NCC1OCCN1S(=O)(=O)c1ccc(OC)c(OC)c1 (stereo unspecified)	-0.9	2.8	16.0	-2.7	-2.0	-14.2	.	.	.
Nc1ccc(C(=O)OCc2nc3c(ccc4ccccc43)[nH]2)cc1	7.1*	6.9	25.0	-2.1	0.1	-18.5	10.5*	20.4*	10.5
CCOc1ccc(OCCC(=O)Nc2ccc(F)cc2C)cc1	0.3	-1.5	12.4	-1.7	-5.2	-1.5	.	.	.
O=C(CSc1nnc(CNC(=O)c2cccs2)o1)Nc1ccccc1F	-0.1	-3.9	4.2	0.7	1.9	-1.4	.	.	.
O=c1cccc(-c2ccc3ccccc3c2)o1	0.0	-24.2	.	1.4	2.9	.	.	.	.
Cc1ccc2nc(C3CCN(S(=O)(=O)c4ccc5ccccc5c4)CC3)[nH]c2c1	48.0*	-9.2	-23.2	0.8	-2.3	8.9	68.5*	3.9	36.0*
CCCCCCCCC(=O)N/N=C(\C)c1ccc(O)cc1O	-0.4	35.5	-2.2	-1.3	-5.8	-8.1	.	.	.
Cc1ccc2nc(C3CCCN(C(=S)Nc4ccccc4C)C3)[nH]c2c1 (stereo unspecified)	6.8*	-8.7	21.6	2.2	2.3	-1.5	46.1*	2.7	22.4*
O=C(Nc1ccncc1)c1sc2ccccc2c1Cl	0.2	-134.1	-4.2	4.3	-9.2	-0.7	.	.	.
COc1ccccc1NS(=O)(=O)c1cccc(NC(=O)Nc2ccc(Cl)cc2)c1	50.6*	5.1	-1.7	2.1	2.3	-0.9	77.6*	4.2	102.7*
CCOCCCNc1ncnc2c1[nH]c1ccccc12	54.6*	29.6	-14.5	-1.1	-5.2	-3.7	76.4*	13.1	51.6*
COP(=O)(OC)C(Nc1cc(Cl)cc(Cl)c1)c1cccc(O)c1 (stereo unspecified)	5.7*	1.2	5.2	-0.6	-1.0	-6.3	14.5*	-0.6	4.0
CCOc1ccc(NC(=S)NCc2nc3ccccc3[nH]2)cc1	4.4	4.6	-2.5	-1.6	2.9	0.0	.	.	.
CC(=O)Nc1cc(-c2cccc(C(=O)N(C)C)c2)cn2c(-c3ccc(C(C)=O)cc3)cnc12	0.1	24.9	.	-1.8	5.5	0.8	.	.	.
CCN(CC(=O)NCc1ccc(Cl)cc1)C(=O)CCc1ccccc1O	37.0*	3.4	-9.6	-0.8	1.3	-1.2	66.7*	3.2	33.2*
Cc1ccc(C(=O)Nn2c(O)c(C=C3N=c4ccccc4=N3)sc2=S)cc1	7.5*	-0.3	15.2	-3.7	5.5	-4.6	14.1*	7.0	18.4*
COc1cccc(-c2nc(-c3ccccc3)c3ccc(Cl)cc3n2)c1	-0.6	-16.6	.	1.7	2.0	.	.	.	.
CCc1cc(=O)oc2cc(C)cc(OC(C)C(=O)NC(Cc3c[nH]c4ccc(O)cc34)C(=O)O)c12 (stereo unspecified)	5.8*	33.3	0.3	0.3	2.8	1.5	13.4*	-5.8	5.3
Cc1ccccc1C(=O)NCC(=O)NC1CC1	-0.1	4.2	6.0	-2.8	-0.3	-0.5	.	.	.
Nc1ncnc2c1CN(Cc1ccccc1)CC2	-0.1	8.2	.	-3.7	2.4	-4.1	.	.	.
CCC(CC)=N/N=C/c1c(O)n(CC)c2cc(C3=NNC(=O)CC3)ccc12	-1.0	11.2	4.4	10.6	1.1	9.5	.	.	.
O=C(CSc1n[nH]c(-c2ccc(Br)cc2)n1)NC1CCCC1	12.5*	-70.3	22.7	-0.5	5.7	8.6	41.4*	0.8	13.6
CC(=O)c1ccc(NC(=O)CCc2nc3sc4c(c3c(=O)[nH]2)CCCC4)cc1	-0.2	-52.8	-12.1	11.5	13.9	32.6	.	.	.
O=C1CC(N2CCN(c3ccc(O)cc3)CC2)C(=O)N1Cc1cccs1 (stereo unspecified)	-1.3	12.0	30.3	1.1	1.9	-5.4	.	.	.
COCCCNC(=S)NNC(=O)c1ccc(S(=O)(=O)N2CCC(C)CC2)cc1	58.7*	11.7	-4.3	-0.5	-6.9	-1.4	80.5*	3.0	50.0*
SMILES	Tb MetRS inh	Neddyl block	PREPL inh	HNF4A DNA FP	CSN inh	Rpn11 block	TbMetRS confirm	Jurkat tox	TbMetRS FP orth
CC(=O)N1CCc2cc(NC(=O)C3(C)CCN3Cc3ccccc3OC(F)F)ccc21 (stereo unspecified)	-0.1	0.9	.	2.0	0.6	-1.3	.	.	.
CC(=O)c1ccc2c(c1)N(CCCN(C)C)c1ccccc1S2	-0.2	4.9	.	-12.8	-19.6	-44.6	.	.	.
O=C(CNC(=O)c1ccc(Br)cc1)N/N=C/c1ccc[nH]1	23.1*	-0.8	4.2	-2.3	-3.1	3.2	47.1*	9.7	21.8*
CCc1ccccc1NC(=O)CCS(=O)(=O)c1ccc(Br)cc1	-0.8	1.4	9.2	-7.0	5.1	-5.1	.	.	.
Cc1ccc(S(=O)(=O)Nn2c(O)c(C=C3N=c4ccccc4=N3)sc2=S)cc1	77.7*	-13.5	10.7	-0.2	-7.2	4.3	93.3*	-7.4	57.0*
Cc1cc(N2CCC(C)CC2)c(F)cc1[N+](=O)[O-]	-0.4	-6.6	3.4	3.7	1.6	6.4	.	.	.
CCCCOCCCNc1ncnc2c1[nH]c1ccccc12	92.7*	38.7	12.3	-2.2	2.7	0.2	105.9*	44.0*	95.5*
O=C(CCc1nnc(Cc2ccc(-c3ccccc3)cc2)o1)NCC1CC1	-1.6	-3.2	12.0	2.5	-2.6	-2.6	.	.	.
COc1ccc(N2CCN(C(=O)CCCSc3nc4ccccc4[nH]3)CC2)cc1	6.6*	-0.6	3.0	-0.1	-2.7	7.3	19.7*	4.3	7.1
